Experiment [1] concerns SF-268. The experiment is described as follows: Cytotoxicity against human SF268 cells after 72 hrs BY SRB assay. To be noted: SF-268, 72 h. It counts as functional, cell-based. The gist of the method:
(§1)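 Cells seeded at 3 × 10^4 cells/mL (180 μL per well) and preincubated 24 h at 37 °C, 5% CO2. Compound added at various concentrations (20 μL), then 72 h further incubation. Fixed with 50% (w/v) TCA, stained 30 min with 0.4% SRB in 1% acetic acid, washed with 1% acetic acid. Dye dissolved in 10 mM Tris base, OD read at 570 nm. Cisplatin as positive control. Triplicate; IC50 by nonlinear curve fitting.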

The subject of experiment [2] is MCF7. Description: Cytotoxicity against human MCF7 cells after 72 hrs BY SRB assay. It counts as functional, cell-based. To be noted: MCF7, 72 h. The gist of the method: as §1
Background: In SRB staining, fixed cells bind dye roughly in proportion to their protein.

In experiment [3] the test system is NCI-H460. The experiment is described as follows: Cytotoxicity against human NCI-H460 cells after 72 hrs BY SRB assay. It counts as functional, cell-based. The conditions noted are these: NCI-H460, 72 h. The gist of the method: as §1
Experiment [4] has as its system Staphylococcus aureus. The experiment is described as follows: Antimicrobial activity against Staphylococcus aureus ATCC 29213 assessed as diameter of zone of growth inhibition at 10 ug/6 mm disc incubated for 12 hrs by disc diffusion assay. It counts as functional, organism-based. A digest of the protocol:
(§2)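 Bacteria grown 10 h at 37 °C in LB broth as seed cultures, then mixed into LB agar to pour plates. Sterile 6 mm filter disks loaded with 5 μL test solution at 2 μg/μL in DMSO; ampicillin disks (5 μg/μL in DMSO) as positive control. Plates incubated 12 h at 37 °C, then diameter of the growth-inhibition zone around each disk recorded.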
In general terms: Agar diffusion results depend on both activity and mobility in agar.

Experiment [5] deals with Bacillus thuringiensis. Description: Antimicrobial activity against Bacillus thuringiensis ATCC 39765 assessed as diameter of zone of growth inhibition at 10 ug/6 mm disc incubated for 12 hrs by disc diffusion assay. It counts as functional, organism-based. The gist of the method:
as §2

In experiment [6] the test system is Bacillus subtilis. Description: Antimicrobial activity against Bacillus subtilis ATCC 6633 assessed as diameter of zone of growth inhibition at 10 ug/6 mm disc incubated for 12 hrs by disc diffusion assay. It counts as functional, organism-based. The gist of the method: as §2

Calls of active or inactive are those of the source. No cut-off for these calls is given here. Some results are limits rather than exact numbers.

A word on the IC50: it is the concentration needed to halve the response being measured. As to `CCCCC[C@H](OC)c1c(O)cc2c(c1O)C(=O)c1c(O)cc(OC)cc1C2=O`, the concentration for half-maximal inhibition (IC50) in experiment [1], in experiment [2] and in experiment [3] was over 50 µM each time. Further, the “diameter of the inhibition zone (DIZ)” value in experiment [4], in experiment [5] and in experiment [6] was “inactive” each time.
Take `CCCCC[C@H](O)c1c(O)cc2c(c1O)C(=O)c1c(cc(O)c(Cl)c1O)C2=O`: the half-maximal inhibitory concentration (IC50) was over 50 µM in experiment [1], 36.4 µM in experiment [2] and over 50 µM in experiment [3]. Moreover, the “diameter of the inhibition zone (DIZ)” value in experiment [4], in experiment [5] and in experiment [6] was “inactive” each time.
With `CCCC/C=C/c1c(O)cc2c(c1O)C(=O)c1c(cc(O)c(Cl)c1O)C2=O`, the half-inhibitory concentration (IC50) in experiment [1], in experiment [2] and in experiment [3] was over 50 µM throughout. The “diameter of the inhibition zone (DIZ)” value in experiment [4], in experiment [5] and in experiment [6] was “inactive” throughout.
In the case of `CCCCC[C@H](O)c1c(O)cc2c(c1O)C(=O)c1c(cc(OC)c(Cl)c1O)C2=O`, the IC50 in experiment [1] amounted to 7.11 µM; in experiment [2], 6.64 µM; in experiment [3] it was 7.42 µM. The “diameter of the inhibition zone (DIZ)” value in experiment [4], in experiment [5] and in experiment [6] was “inactive” in each case.
As to `CCCCC[C@H](O)c1c(O)cc2c(c1O)C(=O)c1c(O)cc(O)cc1C2=O`, the IC50 in experiment [1] was over 50 µM; in experiment [2], 45.5 µM; in experiment [3] it was over 50 µM. In addition, the “diameter of the inhibition zone (DIZ)” value in experiment [4], in experiment [5] and in experiment [6] was “inactive” each time.
With `CCCCC[C@H](OCCCC)c1c(O)cc2c(c1O)C(=O)c1c(cc(O)c(Cl)c1O)C2=O`, the values for the IC50 in experiment [1], in experiment [2] and in experiment [3] were over 50 µM, 49.5 µM and over 50 µM, respectively. The “diameter of the inhibition zone (DIZ)” value in experiment [4], in experiment [5] and in experiment [6] was “inactive” throughout.
As to `CCCCC[C@H](OC)c1c(O)cc2c(c1O)C(=O)c1c(cc(OC)c(Cl)c1O)C2=O`, the IC50 in experiment [1], in experiment [2] and in experiment [3] was over 50 µM throughout. The “diameter of the inhibition zone (DIZ)” value in experiment [4], in experiment [5] and in experiment [6] was “inactive” throughout.
Consider `CCCCC[C@H](O)c1c(O)cc2c(c1O)C(=O)c1c(O)cc(OC)cc1C2=O`, for which the 50% inhibitory concentration (IC50) in experiment [1], in experiment [2] and in experiment [3] was over 50 µM in each case. Also, the “diameter of the inhibition zone (DIZ)” value in experiment [4], in experiment [5] and in experiment [6] was “inactive” in each case.
As to `CCCCC[C@H](OC)c1c(O)cc2c(c1O)C(=O)c1c(O)cc(O)cc1C2=O`, the results for the half-maximal inhibitory concentration (IC50) in experiment [1], in experiment [2] and in experiment [3] were 33.6 µM, 35.3 µM and 44.2 µM, respectively. Besides, the “diameter of the inhibition zone (DIZ)” value in experiment [4], in experiment [5] and in experiment [6] was “inactive” in each case.
As for `CCCC/C=C/c1c(O)cc2c(c1O)C(=O)c1c(O)cc(O)cc1C2=O` [AVERYTHRIN], the IC50 in experiment [1] is over 50 µM; in experiment [2], 29.7 µM; in experiment [3] it was over 50 µM. Besides, the “diameter of the inhibition zone (DIZ)” value in experiment [4], in experiment [5] and in experiment [6] was “inactive” each time.
As for `CCCC/C=C/c1c(O)cc2c(c1O)C(=O)c1c(cc(OC)c(Cl)c1O)C2=O`, the half-maximal inhibitory concentration (IC50) was over 50 µM in experiment [1], 24.4 µM in experiment [2] and over 50 µM in experiment [3]. For the same molecule, the “diameter of the inhibition zone (DIZ)” value in experiment [4], in experiment [5] and in experiment [6] was “inactive” each time.
As to `CCCCC[C@H](O)c1c(O)cc2c(c1O)C(=O)c1c(cc(OC)c(Br)c1O)C2=O`, the IC50 in experiment [1] turned out to be 24.7 µM; in experiment [2], 25.6 µM; in experiment [3], 18.9 µM. Further, the “diameter of the inhibition zone (DIZ)” value in experiment [4], in experiment [5] and in experiment [6] was “inactive” in each case.
On to `CCCCC[C@H](OCCCC)c1c(O)cc2c(c1O)C(=O)c1c(O)cc(O)cc1C2=O`, for which the half-inhibitory concentration (IC50) in experiment [1] was 47.2 µM; in experiment [2], 40.5 µM; in experiment [3], over 50 µM. Moreover, the “diameter of the inhibition zone (DIZ)” value in experiment [4], in experiment [5] and in experiment [6] was “inactive” in each case.
As to `CCCCC[C@H](OC)c1c(O)cc2c(c1O)C(=O)c1c(cc(O)c(Cl)c1O)C2=O`, the IC50 was determined as 34.1 µM in experiment [1], 26.1 µM in experiment [2] and 37.2 µM in experiment [3]. Besides, the “diameter of the inhibition zone (DIZ)” value in experiment [4], in experiment [5] and in experiment [6] was “inactive” each time.
On to `CCCCC[C@H](OC)c1c(O)cc2c(c1O)C(=O)c1c(cc(OC)c(Br)c1O)C2=O`, for which the IC50 in experiment [1], in experiment [2] and in experiment [3] was over 50 µM throughout. For the same molecule, the “diameter of the inhibition zone (DIZ)” value in experiment [4], in experiment [5] and in experiment [6] was “inactive” each time.

The values above are taken from ChEMBL document CHEMBL2069264, “Halogenated anthraquinones from the marine-derived fungus Aspergillus sp. SCSIO F063” (J Nat Prod, 2012).
